The test system of data set [1] is five human cancer cell lines (HL-60, SMMC-7721, A-549, MCF-7 and SW480). Description: Cytotoxicity against the panel of five tested cancer cell lines. In kind it is cell-based. Conditions: for IC50: Homo sapiens, read-out: IC50 against all the tested cancer cell lines; for cytotoxicity against the tested cancer cell lines (in words): five tested cancer cell lines. The method, boiled down: (§1)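 Human cancer lines from ATCC, grown in RPMI-1640 or DMEM with 10% FBS at 37 °C, 5% CO2. Seeding at 1 × 10^5 cells per mL: adherent cells 12 h before dosing, suspension cells at dosing. 48 h exposure to graded concentrations, in triplicate; cisplatin and paclitaxel as positive controls. MTS added for 4 h at 37 °C, lysis in 20% SDS–50% DMF, OD 490 nm. IC50 by Reed and Muench's method.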

For data set [2], the system named is SMMC-7721 (hepatoma cells). Description: In vitro cytotoxicity, MTT/MTS cell viability assay, SMMC-7721. It is filed as cell-based, human. Conditions: read-out: IC50 ± SD, SMMC-7721. The method in brief:
as §1

Data set [3] concerns SW480 (colon cancer) cells. Description: In vitro cytotoxicity, MTT/MTS cell viability assay, SW480. In kind it is cell-based, human. Conditions: read-out: IC50 ± SD, SW480. The method in brief: as §1
The test system of a further data set is HL-60 (leukemia) cells. Description: In vitro cytotoxicity, MTT/MTS cell viability assay, HL-60. It is filed as cell-based, human. Conditions: read-out: IC50 ± SD, HL-60. The method in brief:
as §1
In general terms: Tetrazolium dyes change colour on reduction, which living cells bring about.

In data set [4] the test system is A-549 (lung cancer) cells. Description: In vitro cytotoxicity, MTT/MTS cell viability assay, A-549. In kind it is cell-based, human. Conditions: read-out: IC50 ± SD, A-549. The method, boiled down:
as §1

For data set [5], the system named is MCF-7 (breast cancer) cells. Description: In vitro cytotoxicity, MTT/MTS cell viability assay, MCF-7. It is filed as cell-based, human. Conditions: read-out: IC50 ± SD, MCF-7. The method in brief: as §1
In data set [6] the test system is human normal pulmonary epithelial cells (BEAS-2B). Put plainly: Growth inhibitory effect on normal cells, BEAS-2B. It is filed as cell-based. Conditions: for IC50: read-out: IC50 ± SD, BEAS-2B.

Where two headings read alike, the source gives them in different places.

Take `COc1c(O)cc2oc3cc(O)c(CC=C(C)C)c(O)c3c(=O)c2c1CC(O)C(C)(C)O` (stereo not drawn) [Compound 2b, 1,3,6-Trihydroxy-2-(3-methyl-2-butenyl)-7-methoxy-8-(2,3-dihydroxy-3-methylbutyl)xanthone]: the half-maximal inhibitory concentration (IC50) (usually the concentration that inhibits the measured activity by half) in data set [1] was more than 40 µM; in data set [2] (Homo sapiens, SMMC-7721, 48 h), more than 40 µM; in data set [3] (Homo sapiens, SW480, 48 h) it was more than 40 µM; with HL-60 (leukemia) cells (Homo sapiens, HL-60, 48 h), more than 40 µM; in data set [4] (Homo sapiens, A549, 48 h) it was more than 40 µM; in data set [5] (Homo sapiens, MCF7, 48 h), more than 40 µM.

Consider `COc1cc2oc3cc(OC)c(OC)c(CCC(C)C)c3c(=O)c2c(OC)c1CC(OC)C(C)(C)OC` (stereo not drawn) [Compound 2j, 2-(2,3-Dimethoxy-3-methylbutyl)-8-isopentyl-1,3,6,7-tetramethoxy-9H-xanthen-9-one], for which the “cytotoxicity against the tested cancer cell lines (in words)” value (“cytotoxicity” for short) in data set [1] is given as “disappearance of cytotoxicity”. For the same compound, the IC50 was more than 40 µM in data set [2] (Homo sapiens, SMMC-7721, 48 h); more than 40 µM in data set [3] (Homo sapiens, SW480, 48 h); more than 40 µM with HL-60 (leukemia) cells (Homo sapiens, HL-60, 48 h); more than 40 µM in data set [4] (Homo sapiens, A549, 48 h); more than 40 µM in data set [5] (Homo sapiens, MCF7, 48 h).

Regarding `COc1c(O)cc2oc3cc(O)c(CC(O)C(C)(C)O)c(O)c3c(=O)c2c1CC=C(C)C` (stereo not drawn) [Compound 2a, 1,3,6-Trihydroxy-2-(2,3-dihydroxy-3-methylbutyl)-7-methoxy-8-(3-methyl-2-butenyl)xanthone], the “cytotoxicity” value in data set [1] is on record as “slightly decreased activity or comparative activity”. The IC50 in data set [2] (Homo sapiens, SMMC-7721, 48 h) is 23.4 ± 1.29 µM; in data set [3] (Homo sapiens, SW480, 48 h) it was more than 40 µM; in data set [6] (Homo sapiens, BEAS-2B) it was 18.3 ± 0.51 µM; in the data set on HL-60 (leukemia) cells (Homo sapiens, HL-60, 48 h), 18.2 ± 0.48 µM; in data set [4] (Homo sapiens, A549, 48 h), 19.8 ± 1.42 µM; in data set [5] (Homo sapiens, MCF7, 48 h), 23.7 ± 0.64 µM.

As to `COc1c(O)cc2oc3cc(O)c(CC(O)C(C)(C)O)c(O)c3c(=O)c2c1CC(O)C(C)(C)O` (stereo not drawn) [Compound 2c, 1,3,6-Trihydroxy-7-methoxy-2,8-bis(2,3-dihydroxy-3-methylbutyl)-9H-xanthen-9-one], the half-maximal inhibitory concentration (IC50) is more than 40 µM in data set [1]; more than 40 µM in data set [2] (Homo sapiens, SMMC-7721, 48 h); more than 40 µM in data set [3] (Homo sapiens, SW480, 48 h); more than 40 µM in the data set on HL-60 (leukemia) cells (Homo sapiens, HL-60, 48 h); more than 40 µM in data set [4] (Homo sapiens, A549, 48 h); more than 40 µM in data set [5] (Homo sapiens, MCF7, 48 h). Further, in data set [1], the “cytotoxicity” value is “completely disappeared”.

As for `O=c1c2ccc(O)cc2oc2cc(O)cc(O)c12` [Compound 2u, 1,3,6-Trihydroxy-9H-xanthen-9-one], the half-inhibitory concentration (IC50) in data set [2] (Homo sapiens, SMMC-7721, 48 h) was more than 40 µM; in data set [3] (Homo sapiens, SW480, 48 h), more than 40 µM; in the data set on HL-60 (leukemia) cells (Homo sapiens, HL-60, 48 h), more than 40 µM; in data set [4] (Homo sapiens, A549, 48 h), more than 40 µM; in data set [5] (Homo sapiens, MCF7, 48 h), more than 40 µM.

Take `COc1c(O)cc2oc3cc(O)c(CC=C(C)C)c(O)c3c(=O)c2c1CC1OC1(C)C` (stereo not drawn) [Compound 2l, 1-((3,3-Dimethyloxiran-2-yl)methyl)-3,6,8-trihydroxy-2-methoxy-7-(3-methylbut-2-en-1-yl)-9H-xanthen-9-one]: the IC50 was more than 40 µM in data set [1]; more than 40 µM in data set [2] (Homo sapiens, SMMC-7721, 48 h); more than 40 µM in data set [3] (Homo sapiens, SW480, 48 h); more than 40 µM in the data set with HL-60 (leukemia) cells (Homo sapiens, HL-60, 48 h); more than 40 µM in data set [4] (Homo sapiens, A549, 48 h); more than 40 µM in data set [5] (Homo sapiens, MCF7, 48 h).

Take `COc1c(O)cc2oc3cc(O)c(CCC(C)C)c(O)c3c(=O)c2c1CC(O)C(C)(C)O` (stereo not drawn) [Compound 2e, 1,3,6-Trihydroxy-2-isopentyl-7-methoxy-8-(2,3-dihydroxy-3-methylbutyl)-9H-xanthen-9-one]: the IC50 in data set [2] (Homo sapiens, SMMC-7721, 48 h) is more than 40 µM; in data set [3] (Homo sapiens, SW480, 48 h), more than 40 µM; in data set [6] (Homo sapiens, BEAS-2B), more than 40 µM; in the data set with HL-60 (leukemia) cells (Homo sapiens, HL-60, 48 h), 18.7 ± 0.23 µM; in data set [4] (Homo sapiens, A549, 48 h), more than 40 µM; in data set [5] (Homo sapiens, MCF7, 48 h) it was more than 40 µM. The “toxicity to BEAS-2B cells (in words)” value in data set [6] (BEAS-2B normal cells) is “non-cytotoxic”.

`COc1cc2oc3cc(OC)c(OC)c(CC=C(C)C)c3c(=O)c2c(OC)c1CC(OC)C(C)(C)OC` (stereo not drawn) [Compound 2i, 2-(2,3-Dimethoxy-3-methylbutyl)-1,3,6,7-tetramethoxy-8-(3-methylbut-2-en-1-yl)-9H-xanthen-9-one]: the “cytotoxicity” value in data set [1] is recorded as “disappearance of cytotoxicity”. Besides, the IC50 in data set [2] (Homo sapiens, SMMC-7721, 48 h) is more than 40 µM; in data set [3] (Homo sapiens, SW480, 48 h) it was more than 40 µM; in the data set with HL-60 (leukemia) cells (Homo sapiens, HL-60, 48 h), more than 40 µM; in data set [4] (Homo sapiens, A549, 48 h), more than 40 µM; in data set [5] (Homo sapiens, MCF7, 48 h), more than 40 µM.

As for `COc1cccc2c1C(=O)c1c(O)c3c(c(O)c1C2=O)C[C@@](O)(C(=O)CO)C[C@@H]3O[C@H]1C[C@H](N)[C@H](O)[C@H](C)O1` [ADM, Adriamycin, reference compound], the IC50 is 0.9 ± 0.03 µM in data set [2] (Homo sapiens, SMMC-7721, 48 h); 0.11 ± 0.01 µM in data set [3] (Homo sapiens, SW480, 48 h); more than 40 µM in data set [6] (Homo sapiens, BEAS-2B); 0.14 µM in the data set on HL-60 (leukemia) cells (Homo sapiens, HL-60, 48 h); 0.3 ± 0.01 µM in data set [4] (Homo sapiens, A549, 48 h); 0.9 ± 0.02 µM in data set [5] (Homo sapiens, MCF7, 48 h).

Regarding `N.N.[Cl][Pt][Cl]` [DDP, Cisplatin, reference compound], the 50% inhibitory concentration (IC50) in data set [2] (SMMC-7721 cells, 48 h exposure) is 18 ± 0.49 µM; in data set [3] (SW480 cells, 48 h exposure), 14.8 ± 2.15 µM; in data set [6] (BEAS-2B normal pulmonary epithelial cells), more than 40 µM; with HL-60 (leukemia) cells (HL-60 cells, 48 h exposure), 3.19 ± 0.18 µM; in data set [4] (A-549 cells, 48 h exposure) it was 13.8 ± 0.74 µM; in data set [5] (MCF-7 cells, 48 h exposure), 28.4 ± 3.71 µM.

`COc1c(O)cc2oc3cc(O)c(CCC(C)(C)O)c(O)c3c(=O)c2c1CC=C(C)C` [Compound 2n, 1,3,6-Trihydroxy-2-(3-hydroxy-3-methylbutyl)-7-methoxy-8-(3-methylbut-2-en-1-yl)-9H-xanthen-9-one]: the “cytotoxicity” value in data set [1] was “slightly decreased activity or comparative activity”. The IC50 in data set [2] (Homo sapiens, SMMC-7721, 48 h) was determined as 26.3 ± 1.04 µM; in data set [3] (Homo sapiens, SW480, 48 h) it was 22.7 ± 2.35 µM; in data set [6] (Homo sapiens, BEAS-2B) it was 29.3 ± 1.02 µM; in the data set on HL-60 (leukemia) cells (Homo sapiens, HL-60, 48 h), 14.4 ± 0.05 µM; in data set [4] (Homo sapiens, A549, 48 h), 17 ± 0.77 µM; in data set [5] (Homo sapiens, MCF7, 48 h) it was 24.6 ± 0.47 µM.

On to `COc1c(O)cc2oc3cc(O)c(CC(O)C(C)(C)O)c(O)c3c(=O)c2c1CCC(C)C` (stereo not drawn) [Compound 2d, 1,3,6-Trihydroxy-2-(2,3-dihydroxy-3-methylbutyl)-7-methoxy-8-isopentyl-9H-xanthen-9-one], for which the “cytotoxicity” value in data set [1] is given as “slightly decreased activity or comparative activity”. Also, the IC50 in data set [2] (Homo sapiens, SMMC-7721, 48 h) was 26.9 ± 3.75 µM; in data set [3] (Homo sapiens, SW480, 48 h), more than 40 µM; in data set [6] (Homo sapiens, BEAS-2B) it was more than 40 µM; with HL-60 (leukemia) cells (Homo sapiens, HL-60, 48 h) it was 21.6 ± 2.41 µM; in data set [4] (Homo sapiens, A549, 48 h) it was 36 ± 0.99 µM; in data set [5] (Homo sapiens, MCF7, 48 h) it was more than 40 µM.

Regarding Mangostanin [Compound 2m], in data set [1], the “cytotoxicity” value is recorded as “slightly decreased activity or comparative activity”. The concentration for half-maximal inhibition (IC50) in data set [3] (SW480 cells, 48 h exposure) is more than 40 µM; in the data set with HL-60 (leukemia) cells (HL-60 cells, 48 h exposure), more than 40 µM; in data set [4] (A-549 cells, 48 h exposure) it was more than 40 µM; in data set [5] (MCF-7 cells, 48 h exposure), more than 40 µM.

Values taken from article PMC9091619 (RSC Advances, 2018).
